From PubChem
PAFAH1B2 inh: PAFAH1B2 (human) inhibition | P68402 | recombinant PAFAH1B2, FP-rhodamine activity probe, fluorescence polarization | inhibition, % at 3.39 µM | 340,000 tested, 1.2% active | AID 492953;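 active means inhibition above the mean of all tested compounds plus 3 SD, cut at about 24% in these data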
Target sequence (P68402 whole entry, looked up): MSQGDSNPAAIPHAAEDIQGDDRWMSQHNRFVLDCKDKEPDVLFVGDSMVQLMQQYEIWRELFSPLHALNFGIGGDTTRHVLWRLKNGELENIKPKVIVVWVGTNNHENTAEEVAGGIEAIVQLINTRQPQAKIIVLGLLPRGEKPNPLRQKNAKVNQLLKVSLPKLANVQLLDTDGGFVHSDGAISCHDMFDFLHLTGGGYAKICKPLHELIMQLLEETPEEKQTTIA
pPAFAH FP inh: pPAFAH (human) enzyme inhibition. Q13093. recombinant pPAFAH, FP-rhodamine probe fluorescence polarization. inhibition, % at 3.39 µM. 330,000 tested, 1.5% active;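 active means inhibition above the mean inhibition across the screen plus 3 SD, cut at about 25% in these data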;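 further: inhibitors block binding of the rhodamine activity-based probe so polarization drops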
Target sequence (Q13093 whole entry, looked up): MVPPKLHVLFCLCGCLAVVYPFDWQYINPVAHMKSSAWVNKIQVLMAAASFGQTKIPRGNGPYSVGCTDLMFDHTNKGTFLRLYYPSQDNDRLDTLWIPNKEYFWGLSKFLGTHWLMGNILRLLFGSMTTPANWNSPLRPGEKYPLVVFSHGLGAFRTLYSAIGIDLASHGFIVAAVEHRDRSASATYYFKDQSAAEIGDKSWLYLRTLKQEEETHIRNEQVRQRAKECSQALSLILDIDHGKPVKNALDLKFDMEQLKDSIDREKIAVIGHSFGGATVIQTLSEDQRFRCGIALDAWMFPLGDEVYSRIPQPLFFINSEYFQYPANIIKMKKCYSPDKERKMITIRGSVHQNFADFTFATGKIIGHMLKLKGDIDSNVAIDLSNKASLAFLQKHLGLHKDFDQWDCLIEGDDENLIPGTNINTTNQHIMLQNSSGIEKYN
Apaf-1 inh: inhibitors of human Apaf-1 apoptosome; inhibition, % at 20 µM; 330,000 tested, 0.71% active; reconstituted apoptosome caspase-3 activity, DEVD-Rh110 fluorescence; O14727; active means inhibition of at least 40% at 20 µM
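Material: reconstituted apoptosome with Apaf-1, cytochrome c, caspase-9, procaspase-3, dATP / Buffer or medium: pH 7.5 Hepes buffer with CHAPS, BSA, DTT / Also added: cytochrome c with DEVD-Rh110 / Schedule: compound with Apaf-1, dATP, procaspase-3 30 min, then 50 min reaction, room temperature / Technique: rhodamine 110 fluorescence at Ex 480/Em 540 nm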
PAFAH1B3 inh: inhibitors of human PAFAH1B3; inhibition, % at 3.39 µM; 340,000 tested, 0.28% active; recombinant PAFAH1B3, FP-rhodamine probe, fluorescence polarization;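 active means inhibition above the screen-wide average of all tested compounds plus 3 SD, cut at about 25% in these data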
PAFAH2 FP inh: PAFAH2 (human) inhibition; recombinant PAFAH2, FP-rhodamine activity probe, fluorescence polarization; Q99487; 340,000 tested, 0.99% active; inhibition, % at 3.39 µM;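 active means inhibition above the mean over all tested compounds plus 3 SD, cut at about 30% in these data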;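 further: inhibitors block probe labeling of enzyme so polarization drops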
PREPL inhibitor: inhibits the human prolyl oligopeptidase-like enzyme. Q4J6C6. recombinant PREPL, fluorescence polarization activity-based probe. inhibition, % at 5.96 µM. 320,000 tested, 0.68% active. AID 2751; in the data active means inhibition above about 43%
Apaf-1 inh conf2: confirmation of Apaf-1 inhibitors; shares compounds with Apaf-1 inh; reconstituted apoptosome, caspase-3 DEVD-Rh110 fluorescence; inhibition, % at 20 µM; 1,800 tested, 25% active; AID 504614;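 active means mean inhibition of at least 40% at 20 µM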
Rh110 quench: counter-screen for Apaf-1 inhibitors: fluorescence interference. shares compounds with Apaf-1 inh. 1,800 tested, under 10 active. Rh110 fluorescence interference, quenched caspase reaction. activation (fluorescence interference), % at 20 µM;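 active means signal rise of 40% or more at 20 µM, treated as a fluorescence artifact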
Fluor interf inh: Apaf-1 inhibitor counter-screen fluorescence artifact; shares compounds with Apaf-1 inh; fluorescence interference counterscreen, Apaf-1 assay format; IC50, µM; 460 tested, under 10 active; call rule not given here
Hits are given with their value; - = inactive; . = not tested or not shown. A selection: hits, their analogues and other compounds. The true share with any hit is near 3.5%.

SMILES	PAFAH1B2 inh	pPAFAH FP inh	Apaf-1 inh	PAFAH1B3 inh	PAFAH2 FP inh	PREPL inhibitor	Apaf-1 inh conf2	Rh110 quench	others
Cc1cc(C)cc(N2C(=O)CC(n3nc(C)cc3C)C2=O)c1 (centres undefined)	-	-	-	-	-	-	.	.
COc1ccc(NC(=O)CSc2nnnn2C2CCCCC2)cc1	-	-	-	-	-	-	.	.
Cc1cc(C)cc(NC2=C(N)C(=O)c3ccccc3C2=O)c1	-	-	73.7	-	-	-	-	-
CN(C)CCCNC(=O)C[C@H]1C[C@H](C(=O)N2CCOCC2)[C@@]2(CCC3CCCC3)c3[nH]c4cc(-c5ccco5)ccc4c3CCN2C1=O	-	-	67	-	-	.	-	-
CC(C)C(NC(=O)C1CCCCC1)C(=O)NCCc1ccccc1 (centres undefined)	-	-	-	-	-	-	.	.
CCOC(=O)C1CCCN1C(=O)C1(NC(C)=O)CCCC1 (centres undefined)	-	.	.	-	-	.	.	.
COc1cc(OC)c2c(-c3cccc(-c4ccc(CO)cc4)c3)cc(=O)oc2c1	-	-	42.3	-	-	.	-	-
C=CCn1c(SCC(=O)Nc2sccc2C(N)=O)nc2sc(CC)cc2c1=O	-	-	42	-	-	-	-	-
Oc1ccc(C=Nc2ccccc2-c2nc3ccccc3[nH]2)c(O)c1	-	-	-	-	-	-	.	.
CCCCCCCNC(=O)C1(CC2CC(c3ccc(Cl)cc3)=NO2)CCN(C(=O)Cc2ccc(F)cc2)CC1 (centres undefined)	-	-	-	-	-	-	.	.
c1ccc2c(C[C@@H]3CNCCN3CCCCC3CCCCC3)cccc2c1	-	-	70.9	-	-	-	-	-
COc1ccc(CCN(C)C(=O)C2CC(=O)N(Cc3ccc(C)cc3)C2)cc1OC (centres undefined)	-	-	56	-	-	-	-	-
COc1cc(C2C(C#N)=C(C)NC3=C2C(=O)c2ccccc23)cc(OC)c1OC (centres undefined)	-	-	54.3	-	-	-	-	-
COc1ccc(-c2nc3nc(C)c(Cc4ccccc4)c(=O)n3[nH]2)cc1	-	-	49.5	-	-	-	46.7	-
Cc1[nH]n(-c2ccccc2)c(=O)c1N=Nc1nccs1	-	-	73	-	-	-	-	-
Cc1ccc(Nc2nnc(SCC(=O)c3c(N)n(C4CC4)c(=O)[nH]c3=O)s2)cc1C	-	-	-	-	-	-	.	.
O=C(COc1ccc(Cl)cc1)NCCNC(=O)c1cnccn1	-	-	-	-	-	-	.	.
COc1ccccc1NC(=S)Nc1cccc2cnccc12	-	-	97	-	-	-	-	-
Cc1c(C(=O)N2CCCCC2C)sc2nc3n(c(=O)c12)CCC3 (centres undefined)	-	-	-	-	-	-	.	.
CCC(=O)N1c2ccc(S(=O)(=O)N3CCOCC3)cc2CC1C (centres undefined)	-	-	-	-	-	-	.	.
O=C1C=C(c2ccccc2)C[C@H](c2cccs2)[C@H]1n1nnc([N+](=O)[O-])n1	-	-	-	-	-	-	.	.
COc1ccc(-c2cc(C(=O)Nc3c(C)n(C)n(-c4ccccc4)c3=O)no2)cc1OC	-	-	-	-	-	-	.	.
CCC(Oc1ccccc1F)C(=O)NCCCn1ccnc1 (centres undefined)	-	-	-	-	-	-	.	.
COC(=O)C1(CC2CC(c3cccc(Br)c3)=NO2)CCN(C(=O)OC(C)(C)C)CC1 (centres undefined)	-	-	-	-	-	-	.	.
CCCCCCCNC(=O)C1(CC2CC(c3cccc(Br)c3)=NO2)CCNCC1 (centres undefined)	-	-	46	-	-	-	-	-
SMILES	PAFAH1B2 inh	pPAFAH FP inh	Apaf-1 inh	PAFAH1B3 inh	PAFAH2 FP inh	PREPL inhibitor	Apaf-1 inh conf2	Rh110 quench	others
NS(=O)(=O)c1ccc(NC(=O)COC(=O)CCc2ccccc2)cc1	-	-	-	-	-	-	.	.
CC1(C)Cc2c(sc(NC(=O)COc3cccc4ccccc34)c2C#N)C(C)(C)N1	-	-	46	-	-	-	-	-
Cc1c(CCC(C)C)c(=O)n2c([nH]c3ccccc32)c1C#N	-	-	59.6	-	-	-	64.8	-	Fluor interf inh=-
CN1CCN(S(=O)(=O)c2cccc(C(=O)Nc3cc(C(F)(F)F)ccc3N3CCCCC3)c2)CC1	-	-	40.5	-	-	-	-	-
COc1ccc(CCNC(=O)COC(=O)/C=C/c2ccc3c(c2)OCO3)cc1OC	-	-	-	-	-	-	.	.
Nc1nonc1-n1nnc(C(=O)N/N=C/c2ccncc2)c1-c1ccccc1	-	-	-	-	-	-	.	.
CC1=CC(=O)C(C(C)C)=CC1=NC(=O)c1ccc(C)cc1	-	-	-	-	-	-	.	.
CCC(C)(C)c1ccc(OCCCC[n+]2cccc(C)c2C)c(C(C)(C)CC)c1	-	-	68.8	-	-	-	54.0	-	Fluor interf inh=-
CCC(C(=O)Nc1cc(Cl)c(OC)cc1OC)c1ccccc1 (centres undefined)	-	-	-	-	-	-	.	.
C=CCN(CC=C)Cc1c(O)ccc2c1oc(=O)c1ccccc12	-	-	47	-	-	-	41	-	Fluor interf inh=-
Cc1cccc(NC(=S)Nc2cccc3ccccc23)c1	-	-	93	-	-	-	-	-
CCn1c(=O)c2cc(C(=O)N(C)c3cc(C)ccc3OC)sc2c2ccccc21	-	-	53.4	-	-	-	-	-
Oc1ccc(NCc2ccccc2OCc2ccccc2F)cc1	-	31.4	92.1	-	-	-	-	-
Cc1c(C(=O)c2ccc(F)cc2F)c2ccccn2c1CCC#N	-	-	62.7	-	-	-	-	-
N#Cc1ccccc1COC(=O)c1cccc(S(=O)(=O)N2CCCC2)c1	-	-	-	-	-	-	.	.
CCN1C[C@@H]2[C@@H]3C(=O)N(C)C(=O)[C@@H]3[C@](Cc3ccccc3)(C1=O)N2C(=O)c1ccc(F)cc1	-	.	.	-	-	.	.	.
CC[C@H](C)Cc1cn([C@@H](CCCN=C(NC(=O)OC(C)(C)C)NC(=O)OC(C)(C)C)C(=O)NCCCCCCCCCCC(=O)N2CCN(C(=O)OC(C)(C)C)CC2)nn1	-	-	57	27	-	-	-	-
COc1ccc(-n2nc(C(=O)NCC(=O)NC3CCCC(C)C3C)c3ccccc3c2=O)cc1 (centres undefined)	-	-	51	-	-	-	-	-
CC1OC2(C)OC(=N)C1(C#N)C(C#N)(C#N)C2c1ccccc1 (centres undefined)	-	-	-	-	-	-	.	.
O=C1NC2(CCCCCC2)C(=O)N1Cc1cccc([N+](=O)[O-])c1	-	-	-	-	-	-	.	.
COc1ccccc1-c1c(C#N)c(N)nc2c1CCc1ccccc1-2	-	-	96	-	-	-	-	-
